High-throughput results (PubChem)
AP ELISA ortho – alternative pathway complement inhibition, orthogonal assay. hit rate 0.08% among 62,000. inhibition, % at 5 µM. Human serum alternative complement pathway, LPS-coated ELISA, C3 deposition; tested in compound mixtures;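 active = inhibition above 30% in each of the two pooled mixtures holding the compound, so the lower value exceeds 30%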
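Medium: diluted human serum in Mg2+-EGTA GVB++. Assay system: human serum complement alternative pathway, C3 deposition onto LPS. Also added: Plate-bound LPS. Technique: Anti-C3 ELISA, OD 450 nm. Measure: percent inhibition. Incubation: 1 h at 37 °C. Dosing: 5 µM each compound, pools of ten, 50 µM per pool.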
tolC growth inh – growth inhibitors of E. coli BW25113 tolC mutant; OD615; growth inhibition, % at 10 µM (by protocol); hit rate 2.2% among 65,000; AID 573;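 active = growth inhibition at or above a cutoff equal to the mean over every tested compound plus 3 SD, cut at about 60% in these data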;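 note: growth measured after 20 h incubation at 37 °C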
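Assay system: tolC-deleted E. coli BW25113. Medium: kanamycin-containing LB broth (50 µg/mL). Dosing: 10 µM final, single dose. Timing: bacterial growth with compound for 20 h at 37 °C. Detection: A615 absorbance measurement. Read-out basis: growth inhibition in percent.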
PLAP act – activates human placental alkaline phosphatase | purified PLAP enzyme, luminescent substrate read-out; hits give high values | P05187 | hit rate 1.2% among 96,000 | activation fold at 20 µM; in the data active = activation fold above about 2
E coli WT exp – growth inhibitors of E. coli BW25113 wild type; hit rate 0.15% among 98,000; growth inhibition, % at 100 µM; OD600 absorbance;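 active = growth inhibition above about 50% at one test dose, limit read from the data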;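 note: growth measured after 20 h incubation at 37 °C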
HePTP inh – human HePTP phosphatase inhibition; P35236; recombinant HePTP phosphatase activity, OD absorbance; inhibition, % at 20 µM; hit rate 0.64% among 110,000; AID 521; in the data active = inhibition above about 50%
Target sequence (P35236 whole entry, looked up): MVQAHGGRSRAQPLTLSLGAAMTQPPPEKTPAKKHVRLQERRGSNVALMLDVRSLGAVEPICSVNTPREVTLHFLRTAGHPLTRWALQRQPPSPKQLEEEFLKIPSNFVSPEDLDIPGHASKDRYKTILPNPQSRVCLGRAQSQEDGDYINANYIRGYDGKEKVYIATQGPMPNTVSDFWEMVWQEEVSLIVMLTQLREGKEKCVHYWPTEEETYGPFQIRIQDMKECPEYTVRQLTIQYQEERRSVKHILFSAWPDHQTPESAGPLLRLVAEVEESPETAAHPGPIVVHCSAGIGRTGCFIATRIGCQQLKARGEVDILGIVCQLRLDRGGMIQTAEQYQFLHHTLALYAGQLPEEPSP
Hits are given with their value; . = inactive; / = no result given. The list is not random: actives were taken first. Their share in the collection is about 2.3%.

SMILES	AP ELISA ortho	tolC growth inh	PLAP act	E coli WT exp	HePTP inh
CCOc1ccccc1C(=O)Nc1nc2ccc(C)cc2s1	/	/	/	/	.
Cc1ccc(C(=O)Nc2ccc(Cl)cc2C)cc1	/	/	/	/	.
CCn1c2ccccc2c2cc(C3C(C#N)=C(N)Oc4n[nH]c(COC)c43)ccc21 (centres undefined)	.	70.6	.	.	.
Cc1ccc(-c2cc(C(=O)N/N=C\c3cnn(C)c3C)c3ccccc3n2)cc1C	/	/	2	.	/
O=C(Nc1ccc2c(c1)CCC2)C1COc2ccccc2O1 (centres undefined)	.	100.0	.	.	.
O=C(Nc1nc2c(s1)CCCC2)Oc1ccccc1	.	.	.	.	.
O=C(O)CCC(=O)N1CCc2cc(S(=O)(=O)N3CCC(Cc4ccccc4)CC3)ccc21	.	100.0	.	.	.
CC1CCc2c(sc(NC(=O)CSc3nncn3C)c2C#N)C1 (centres undefined)	/	/	/	/	.
COc1ccc(O)c(-c2cc(-c3ccccc3C)[nH]n2)c1	/	/	/	/	.
Cc1nc2ccc(Br)cn2c1C(=O)NN=C1CCCCCC1	/	/	/	/	.
CCN(CCNC(=O)C1CCN(Cc2nc(-c3cccc(Cl)c3)oc2C)CC1)c1ccccc1	.	65.0	2	.	.
C/C(=N\NC(=O)COc1ccc(Cl)cc1Cl)c1ccc([N+](=O)[O-])cc1	/	/	/	/	.
Cc1ccc(S(=O)(=O)Oc2ccc(C(c3c(C)[nH][nH]c3=O)c3c(C)[nH][nH]c3=O)cc2)cc1	/	/	/	.	/
CCCCCC(NC(C)=O)C(=O)NC(=O)NCc1ccccc1 (centres undefined)	/	/	/	/	.
C=CC1=C(C(=O)O)N2C(=O)C(NC(=O)Cc3ccccc3)C2SC1 (centres undefined)	/	/	.	.	/
C=CCn1c(SCC(=O)Nc2ccc3c(c2)OCO3)nnc1-c1cc(Br)ccc1O	.	74	.	.	.
COc1ccc(C(C)(C)C)cc1NC(=O)Nc1ccc2c(c1)OCO2	.	65	/	.	.
COc1ccc(OC)c(/C=N/NC(=O)C(=O)Nc2ccc(OC)cc2OC)c1	/	/	/	/	.
Cc1ccc2nc(-c3ccc(OC(=O)c4ccccc4F)cc3)sc2c1	/	/	/	/	.
CCCCOn1c(C)c(C(=O)OCC)c2c3nonc3ccc21	.	66.0	/	/	.
Cc1ccccc1CS(=O)(=O)c1nnc([C@H](Cc2ccccc2)NC(=O)OC(C)(C)C)o1	/	/	.	.	/
C=CCN1C(=O)/C(=C\c2ccc(-c3ccc(C(=O)OCC)cc3)o2)SC1=S	/	/	/	/	.
COc1cc(OC)cc(C(=O)Nc2ccc(OC)c(OC)c2)c1	/	/	/	/	.
CCCc1nc(SC2CCCC2)c2c(=O)n(C)c(=O)n(C)c2n1	.	84.0	.	.	.
Cc1cc(SCC#N)n2nc(C)c(-c3ccc(Cl)cc3)c2n1	/	/	.	.	/
SMILES	AP ELISA ortho	tolC growth inh	PLAP act	E coli WT exp	HePTP inh
O=C(CCC1CCCCC1)Nc1ncn[nH]1	.	.	2	.	.
C=CCSc1n[nH]c(-c2ccc(OCCCC)cc2)n1	.	85.5	.	.	.
COc1cc(/C=C/C(=O)c2ccc(Cl)cc2)cc(OC)c1OC	/	/	/	/	.
COc1ccc(-n2nc3cc(C)c(NC(=O)c4cc(Cl)c(OC)c(Cl)c4)cc3n2)cc1	/	/	/	/	.
O=C(c1ccc(-c2ccccc2)cc1)N1CCN(CCN2C(=O)c3cccc4cccc(c34)C2=O)CC1	/	/	/	/	.
O=C1NC(=O)N(c2ccccc2)C(=O)C1C(c1ccccc1)c1ccccc1 (centres undefined)	/	/	/	/	.
O=C(OC1CCCCC1)c1ccc(NC(=O)c2ccco2)cc1	.	96	.	.	.
O=C(CN1C(=O)/C(=C\c2ccccc2F)SC1=S)Nc1ccc(C(=O)O)cc1	/	/	/	/	53
COc1ccc(C2C(C#N)=C(N)Oc3n[nH]c(C)c32)cc1Cn1nnc2ccccc21 (centres undefined)	.	.	2	.	.
O=C(CC1S\C(=N/N=C/C=C/c2ccccc2)NC1=O)Nc1ccc(C(=O)O)cc1 (centres undefined)	/	/	/	/	.
COc1cc(S(=O)(=O)N2CCC(O)(c3cccc(C(F)(F)F)c3)CC2)ccc1-n1cnnn1	.	100	.	.	.
CCCCOc1ccc(-c2c(C#N)c(N)nc(SCC(N)=O)c2C#N)cc1	.	69.8	.	.	.
O=C(Nc1cccc(C(F)(F)F)c1)c1ccc(C(=O)c2ccccc2)o1	/	/	/	/	.
Oc1ccc(Cl)cc1-c1cc(-c2ccccc2)n[nH]1	.	100.0	.	.	.
CCS(=O)(=O)N1Cc2ccccc2CC1C(=O)Nc1nc2ccccc2[nH]1 (centres undefined)	.	.	2.4	.	.
CNc1ccc([N+](=O)[O-])cc1N/C=C1\CCc2ccccc2C1=O	/	/	/	/	104
O=C1c2ccccc2NC(c2ccc(Cl)c(Cl)c2)N1Cc1ccccc1 (centres undefined)	/	/	/	/	.
CC(C)(C)n1nnnc1C(c1cccs1)N(Cc1ccccc1)Cc1cccnc1 (centres undefined)	.	80	.	.	.
Cc1ccc2c(c1)N(CCC(=O)NCC1COc3ccccc3O1)C(=O)CO2 (centres undefined)	.	.	2.2	.	.
N#Cc1cn(Cc2ccccc2)c2ccccc12	.	71.4	.	.	.
N#Cc1cn(CC(=O)NCc2cccnc2)c2ccccc12	.	.	.	.	.
CCN(CC(=O)NCCc1ccc(S(N)(=O)=O)cc1)Cc1nc2cc(OC)c(OC)cc2c(=O)[nH]1	/	/	2.9	.	/
CC(C)COc1ccc(Cc2cnc(N)nc2N)cc1	/	/	.	66	/
